# Source: PubChem BioAssay
# STEP inh: STEP (human) phosphatase inhibition; P54829; recombinant STEP, OMFP fluorogenic substrate, fluorescence; inhibition, % at 20 µM; actives 0.25% (n = 360,000); AID 588621;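 active means inhibition at 20 µM, scaled per plate between control wells, above about 37%, limit read from the data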
#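 System: isolated STEP enzyme; schedule: 20 min enzyme reaction at room temperature, protected from light; medium: Bis-Tris buffer pH 6.0, 2.5 mM DTT, 0.005% Tween 20; signal: fluorescence, 480/540 nm; dosing: single compound dose of 20 µM, 1% DMSO final; also added: OMFP substrate, 25 µM final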
# LMPTP block: blocks human LMPTP phosphatase; P24666; AID 651560; inhibition, % at 20 µM; actives 0.22% (n = 360,000); recombinant LMPTP-A, OMFP fluorogenic substrate, fluorescence intensity;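 active means compounds that cut the enzyme signal by at least half of the control window in the single-dose screen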
# Target sequence (P24666 whole entry, looked up): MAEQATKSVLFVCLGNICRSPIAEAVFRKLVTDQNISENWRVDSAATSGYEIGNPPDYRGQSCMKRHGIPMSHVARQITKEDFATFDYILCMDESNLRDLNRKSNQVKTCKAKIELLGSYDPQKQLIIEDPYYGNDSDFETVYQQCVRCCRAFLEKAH
#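 Buffer or medium: Bis-Tris pH 6.0, DTT, detergent; Assay system: LMPTP-A enzyme; Quantity: 0.625 nM enzyme; Detection: endpoint fluorescence intensity; Times: 50 min dark incubation at room temperature; Controls: substrate-only low control, DMSO enzyme-plus-substrate high control; Doses: single 20 µM dose; Read-out: percent inhibition versus substrate-only and uninhibited controls; Reagent: 400 µM OMFP.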
# UBC9 SUMO inh: inhibitors of human SUMOylation (UBC9); actives 0.36% (n = 290,000); P63279; inhibition, % at 35 µM; HTRF SUMOylation assay, SAE1/SAE2 + UBC9, in vitro; AID 2006; in the data active means inhibition above about 50%, passing the limit was not always enough; inconclusive means no clear call, values can overlap the other calls
# Target sequence (P63279 whole entry, looked up): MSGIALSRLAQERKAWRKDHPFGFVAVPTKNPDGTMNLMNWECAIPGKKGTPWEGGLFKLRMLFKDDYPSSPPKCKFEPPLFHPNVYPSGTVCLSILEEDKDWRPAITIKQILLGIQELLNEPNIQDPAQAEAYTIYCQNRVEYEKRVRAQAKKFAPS
# SUMO1-SIM PPI: SUMO1-SIM interaction modulation; P63165; SUMO1 binding to a labelled peptide, TR-FRET, 1 h; inhibition, % at 20 µM; actives 0.33% (n = 360,000); AID 602429; in the data active means inhibition above about 37%
# Target sequence (P63165 whole entry, looked up): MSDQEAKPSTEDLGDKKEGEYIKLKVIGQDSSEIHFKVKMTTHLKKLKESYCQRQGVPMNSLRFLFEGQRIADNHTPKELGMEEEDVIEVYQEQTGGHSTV
# Scp1 inh: blocks human Scp-1 phosphatase activity; Q9GZU7; Recombinant Scp1, phosphopeptide, malachite green phosphate absorbance; inhibition, % at 20 µM; actives 0.88% (n = 340,000);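 active means inhibition above about 50% at 20 µM, limit read from the data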
# Target sequence (Q9GZU7 76-261 limits assumed): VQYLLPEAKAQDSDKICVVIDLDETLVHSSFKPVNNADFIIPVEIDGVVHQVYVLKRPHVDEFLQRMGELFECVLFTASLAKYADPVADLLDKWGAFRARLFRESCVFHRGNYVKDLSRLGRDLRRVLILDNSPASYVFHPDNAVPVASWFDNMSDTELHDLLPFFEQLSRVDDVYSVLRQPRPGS
#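 Test system – truncated SCP-1 phosphatase (76-261aa) · Reagent – Phosphorylated 17-residue peptide substrate · Incubation – 45 min room-temperature reaction, 5 min colour, 30 min stabiliser · Detection – colorimetric phosphate reagent with accelerator and stabiliser, absorbance at 630 nm · Measure – % inhibition at 20 µM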
# DNMT1 block: blocks human DNA methyltransferase DNMT1; inhibition (reported as % activation of signal), % at 10 µM; DNMT1 molecular beacon, Hinp1I cleavage, fluorescence; P26358; AID 588458; actives 0.83% (n = 360,000); in the data active means inhibition above about 50%
# Hits are given with their value; - = inactive; ? = inconclusive; . = no result shown. Sampled rows, rich in hits. Any-hit rate of the full collection: about 1.9%.
SMILES,STEP inh,LMPTP block,UBC9 SUMO inh,SUMO1-SIM PPI,Scp1 inh,DNMT1 block
Cc1cccc(N2CSC3=C(C#N)C(c4ccc(C)o4)CC(=O)N3C2)c1 (stereo not drawn),.,.,78.4,.,.,.
COC(=O)C1C2C=CC(C3CC23)C1C(=O)OCC(=O)c1ccccc1 (stereo not drawn),-,-,-,45.2,-,-
Cn1cc(P(=S)(N2CCOCC2)N2CCOCC2)cc1P(=O)(N1CCOCC1)N1CCOCC1,-,-,-,-,-,-
CCNc1c(NS(=O)(=O)c2ccc(F)c(Cl)c2)c(=O)oc2ccccc12,-,-,-,-,-,-
Cc1nc2ccc(NC(=O)NCc3ccco3)cc2s1,-,-,66.8,-,-,-
Cc1cc(Cn2nc(C(=O)NCc3cccc(C(F)(F)F)c3)cc2-c2ccccc2)on1,-,-,.,-,-,-
O=C(Cc1nnc(NC(=O)c2ccccc2)s1)N/N=C\c1ccc(O)c(O)c1,-,-,-,-,-,59
O=C(O)CCCN1C(=O)/C(=C/C=C/c2ccco2)SC1=S,54,-,-,103,97,87
CC(C)(C)CCN1CCC(CN2CCNC2=S)CC1,-,-,.,-,.,-
FC(F)(F)c1cccc(Cn2c3[n+](c4ccc(C(F)(F)F)cc42)CCCCC3)c1,-,-,-,-,-,-
Cc1cc(C(C)(C)C)cc(C)c1Cn1c2[n+](c3ccc(C(F)(F)F)cc31)CCCCC2,-,-,-,-,66.1,-
CCOC(=O)CCC1(C(=O)OC)C(=O)CCCCCC=C1C(=O)OC (stereo not drawn),-,-,.,-,.,-
COc1ccc2sc3cccc(NCCN(C)C)c3c(=O)c2c1,-,-,.,-,.,55.5
O=[N+]([O-])c1cccc(C=Nc2cccc3ccccc23)c1O,-,-,51.1,-,-,-
O=C(Cc1ccccc1)Nc1ccc(NC(=O)C2CC2)nc1,-,-,-,-,-,-
Cc1cccc2cc(/C=N/NC(=O)c3ccncc3)c(Cl)nc12,-,-,-,-,-,-
Fc1ccc(-c2ccnc3nc(-n4cccc4)nn23)cc1,-,-,-,-,-,-
CC(=O)N1c2ccccc2C2CCCC[C@H]21 (stereo partly drawn),-,-,.,-,-,-
Cc1ccc(C(=O)N/N=C/c2cc(Br)ccc2O)cn1,-,-,-,-,-,-
CC(=O)c1ccc(NC(=O)CN2CCN(c3ccccc3)CC2)cc1,-,-,-,-,-,-
CCc1nc(SCC(=O)Nc2c(C)nn(C)c2C)c2cnn(-c3ccccc3)c2n1,.,.,-,.,.,.
COc1cc(-c2cccs2)cc(=O)c2c(C)oc(C)c12,-,-,-,-,-,70.9
CCCCN(CCCC)CCNC(=O)CN1C(=O)COc2ccc(S(=O)(=O)N3CCC(C)CC3)cc21,-,-,-,-,-,-
COc1ccc(CCN2C(=O)COc3ccccc3C2C(=O)NC(C)(C)C)cc1OC (stereo not drawn),.,-,.,-,.,.
Cc1sc(NC(=O)CSc2nnc3scc(-c4ccccc4)n23)c(C#N)c1C,-,-,-,44.6,-,-
SMILES,STEP inh,LMPTP block,UBC9 SUMO inh,SUMO1-SIM PPI,Scp1 inh,DNMT1 block
COc1cc(NCCCCCCCN)c2ncccc2c1,-,-,51.8,-,-,-
COc1ccc(NC(=O)CN(C)C(=O)c2cc3c(s2)CCCCC3)cc1,-,-,-,-,-,-
O=C1C=C(NCc2ccccc2)c2ccccc2C1=O,-,-,-,43.7,-,84.4
CN(C)c1ccc(N=Nc2ccc(S(N)(=O)=O)cc2)cc1,93.9,53.0,-,-,-,-
CCn1c(SCC(=O)Nc2ccccc2Br)nnc1-c1cnccn1,-,-,-,-,-,-
C#Cc1cccc(N2C(=O)C3C4C=CC(C3C2=O)C2C(=O)N(c3cccc(C#C)c3)C(=O)C42)c1 (stereo not drawn),-,-,.,-,-,-
CC(CC(=O)O)Nc1ccccc1O (stereo not drawn),-,-,-,-,-,-
CCn1c(SCC(=O)Nc2sc3c(c2C#N)CCCC3)nnc1-c1ccco1,-,-,-,-,-,-
CC(=O)Nc1ccc(-c2nc3cc(Cl)ccc3o2)cc1,-,-,-,-,61.7,-
Cc1ccc(-n2c(N)c(C(=O)N3CCN(C)CC3)sc2=S)cc1,95.6,-,-,-,-,-
CC(=O)C(=Cc1ccc(C(=O)O)cc1)C(C)=O,-,-,-,-,-,-
CCN(CC)CCNC(=O)C1(c2ccccc2)CCCCC1,-,-,.,47,-,-
Cc1cc2[nH]c3c(c[n+](C)c4ccccc34)c2cc1C,-,73,-,-,-,-
O=C(O)C(Cc1ccccc1)N1C(=O)/C(=C/C=C/c2ccco2)SC1=S (stereo not drawn),83,64,73,115,84,97
CC(C)(C)c1ccc(OCCNCc2ccccc2)cc1,-,-,-,-,-,-
CCN(CC)c1ccc(S(=O)(=O)N2CCOCC2)cc1NC(=O)COC(=O)C1=COCCO1,-,-,.,-,-,-
CCCN=C1N(C)C[C@@H]2[C@@H]3C(=O)N(C)C(=O)[C@@H]3[C@](C)(C(=O)OC)N12,-,-,.,-,-,-
O=C(O)c1c2c(nc3ccccc13)/C(=C/c1ccc(O)cc1)CC2,41,-,?,-,62,87
